Entries after “also recorded” stand apart in the source; their conditions may differ.
Tests used:
[1] = In vitro oxidative metabolism, rat liver microsomes; type: in vitro ADME
Procedure, shortened: (§1)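 Pooled mixed-gender liver microsomes (human or Sprague-Dawley rat) were incubated with test compound plus NADPH for 60 min at 37 °C, then quenched with acetonitrile. Controls: time-zero and 60-min incubations without NADPH, plus testosterone incubations to confirm microsomal activity. Metabolites were sought by LC/MS full-scan analysis with UV detection at 214, 240 and 254 nm.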

[2] = In vitro oxidative metabolism, human liver microsomes; type: in vitro ADME
Procedure, shortened: as §1

[3] = Excretion in urine and feces of rats; type: in vivo, Sprague-Dawley rats; conditions: 10 mg/kg oral
[4] = tested on: S. typhimurium strains TA98 and TA100; assay: Abbreviated Ames; type: cell-based; conditions: plate incorporation, up to 5000 μg/plate, ±S9
Procedure, shortened: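 Salmonella TA98 and TA100 plate-incorporation assay per OECD 471, run with and without rat liver S9. Test compound and its decarboxylated impurity were tested at concentrations up to and including 5000 µg/plate, with vehicle and positive controls. Revertant colony counts were compared with vehicle control, and bacterial toxicity was recorded.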

[5] = tested on: S. typhimurium strains TA98, TA100, TA1535, TA1537 and E. coli strain WP2 uvrA; assay: Bacterial reverse mutation test; type: cell-based, Escherichia coli; conditions: 51-5000 ug/plate, plate incorporation and pre-incubation, ±S9
[6] = tested on: human peripheral blood lymphocytes (HPBL); assay: In vitro chromosome aberration test; type: cell-based; conditions: 125-500 ug/mL, 3 h ±S9, 20 h -S9
Procedure, shortened: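 Human peripheral blood lymphocytes were exposed to the sodium salt of the test compound (0–500 µg/mL) per OECD 473, with solvent and positive controls (mitomycin C −S9, cyclophosphamide +S9). Exposures: 3 h and 20 h without S9, and 3 h with S9 from phenobarbital/5,6-benzoflavone-induced male Sprague-Dawley rat liver. Structural and numerical aberrations were scored at 125, 250 and 500 µg/mL for each condition.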

Swiss albino (CD-1) mice = assay: In vivo mouse micronucleus assay; conditions: 500-2000 mg/kg bw oral, male mice
Sprague-Dawley rats = assay: 28-Day dose-range finding toxicity study; type: in vivo, rat; conditions: 28 days
[7] = Toxicokinetics in the 90-day dietary study; type: in vivo, Sprague-Dawley rats; conditions: for AUC(0-t): Sprague-Dawley [Crl:CD(SD)], rat, in vivo, po, AUC(0-24)
[8] = tested on: bred female Crl:CD(SD) rats; assay: Definitive developmental toxicity study; type: in vivo, rat
Procedure, shortened: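 Bred female Crl:CD(SD) rats, 25/group, dosed once daily by oral gavage at 0, 250, 500 or 1000 mg/kg/day from gestation Days 6 through 20. Laparohysterectomy on gestation Day 21. Uteri, placentae and ovaries were examined; viable and dead fetuses, early and late resorptions, implantations and corpora lutea were counted; gravid uterine weight, net body weight and fetal weights were recorded.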

[9] = Dietary exposure estimate; conditions: 100 mg/kg bw/day vs 2400 μg/day

## Cc1nc2cccc(OCC(C)(C)C(=O)NC(C)C)c2c(N)c1C(=O)O [S9632, 4-amino-5-(3-(isopropylamino)-2,2-dimethyl-3-oxopropoxy)-2-methylquinoline-3-carboxylic acid]
[1]; 10 µM, 60 min, 37 °C, NADPH
  Metabolism (Phase I biotransformations): not metabolized; also recorded: No Phase I biotransformations
[1]; 60 min incubation
  Level above which no metabolism was observed: ≤ 0.1 % of the parent drug
[2]; 10 µM, 60 min, 37 °C, NADPH
  Metabolism (Phase I biotransformations): not metabolized; also recorded: No Phase I biotransformations
[2]; 60 min incubation
  Level above which no metabolism was observed: ≤ 0.1 % of the parent drug
[3]
  Oxidative metabolites (M + 16) in fecal samples: not detectable
  Oxidative metabolites (M + 16) in urine: trace amounts
[4]
  Mutagenicity, result: not mutagenic
[5]
  Reverse mutation (in vitro), result: Negative
[6]
  Chromosome aberration (in vitro), result: Negative
Swiss albino (CD-1) mice
  Micronucleus formation (in vivo), result: did not induce micronuclei; also recorded: Negative
Sprague-Dawley rats; 10, 30, 100 mg/kg/day food ad-mix
  Findings: No test-article related findings
Sprague-Dawley rats; food ad-mix, male and female rats, highest dose tested
  NOEL: 100 mg/kg/day
[7]; both, 30 mg/kg/day, food ad-mix 30 mg/kg/day, Day 90, Combined
  AUC(0-t): 341 ng·h/mL
[7]; both, 100 mg/kg/day, food ad-mix 100 mg/kg/day, Day 7, Combined
  AUC(0-t): 1040 ng·h/mL
[7]; both, 100 mg/kg/day, food ad-mix 100 mg/kg/day, Day 90, Combined
  AUC(0-t): 1200 ng·h/mL
[7]; female, 30 mg/kg/day, food ad-mix 30 mg/kg/day, Day 90, Female
  AUC(0-t): 389 ng·h/mL
[7]; female, 100 mg/kg/day, food ad-mix 100 mg/kg/day, Day 90, Female
  AUC(0-t): 1400 ng·h/mL
[7]; food ad-mix 30 mg/kg/day, Day 7, Combined
  AUC0-24/dose: 5.92 ng·h/mL/mg/kg
[7]; food ad-mix 30 mg/kg/day, Day 7, Female
  AUC0-24/dose: 3.5 ng·h/mL/mg/kg
[7]; food ad-mix 30 mg/kg/day, Day 7, Male
  AUC0-24/dose: 8.34 ng·h/mL/mg/kg
[7]; food ad-mix 30 mg/kg/day, Day 90, Combined
  AUC0-24/dose: 11.4 ng·h/mL/mg/kg
[7]; food ad-mix 30 mg/kg/day, Day 90, Female
  AUC0-24/dose: 13.0 ng·h/mL/mg/kg
[7]; food ad-mix 30 mg/kg/day, Day 90, Male
  AUC0-24/dose: 9.75 ng·h/mL/mg/kg
[7]; food ad-mix 60 mg/kg/day, Day 7, Combined
  AUC0-24/dose: 6.61 ng·h/mL/mg/kg
[7]; food ad-mix 60 mg/kg/day, Day 7, Female
  AUC0-24/dose: 9.43 ng·h/mL/mg/kg
[7]; food ad-mix 60 mg/kg/day, Day 7, Male
  AUC0-24/dose: 3.79 ng·h/mL/mg/kg
[7]; food ad-mix 60 mg/kg/day, Day 90, Combined
  AUC0-24/dose: 13.3 ng·h/mL/mg/kg
[7]; food ad-mix 60 mg/kg/day, Day 90, Female
  AUC0-24/dose: 9.14 ng·h/mL/mg/kg
[7]; food ad-mix 60 mg/kg/day, Day 90, Male
  AUC0-24/dose: 17.5 ng·h/mL/mg/kg
[7]; food ad-mix 100 mg/kg/day, Day 7, Combined
  AUC0-24/dose: 10.4 ng·h/mL/mg/kg
[7]; food ad-mix 100 mg/kg/day, Day 7, Female
  AUC0-24/dose: 11.7 ng·h/mL/mg/kg
[7]; food ad-mix 100 mg/kg/day, Day 7, Male
  AUC0-24/dose: 9.15 ng·h/mL/mg/kg
[7]; food ad-mix 100 mg/kg/day, Day 90, Combined
  AUC0-24/dose: 12.0 ng·h/mL/mg/kg
[7]; food ad-mix 100 mg/kg/day, Day 90, Female
  AUC0-24/dose: 14.0 ng·h/mL/mg/kg
[7]; food ad-mix 100 mg/kg/day, Day 90, Male
  AUC0-24/dose: 10.0 ng·h/mL/mg/kg
[7]; male, 30 mg/kg/day, food ad-mix 30 mg/kg/day, Day 90, Male
  AUC(0-t): 293 ng·h/mL
[7]; male, 100 mg/kg/day, food ad-mix 100 mg/kg/day, Day 90, Male
  AUC(0-t): 1000 ng·h/mL
[8]; 250 mg/kg/d
  Corpora Lutea, Mean: 16.3
  Corpora Lutea, Total: 407
  Dead fetuses, Mean: 0
  Dead fetuses, Total: 0
  Fetal Wt., Mean: 5.5 g
  Fetuses Sex F, Mean: 6.8
  Fetuses Sex F, Total: 169
  Fetuses Sex M, Mean: 7.6
  Fetuses Sex M, Total: 189
  Implant. sites, Mean: 15.3
  Implant. sites, Total: 382
  Post-implant. loss, Mean: 1.0
  Post-implant. loss, Total: 24
  Pre-implant. loss, Mean: 1.0
  Pre-implant. loss, Total: 25
  Resorptions Early, Mean: 1.0
  Resorptions Early, Total: 24
  Resorptions Late, Mean: 0
  Resorptions Late, Total: 0
  Viable fetuses, Mean: 14.3
  Viable fetuses, Total: 358
[8]; 250 mg/kg/day
  Malformations, fetuses (litters): 1(1)
[8]; 500 mg/kg/d
  Corpora Lutea, Mean: 16.8
  Corpora Lutea, Total: 421
  Dead fetuses, Mean: 0
  Dead fetuses, Total: 0
  Fetal Wt., Mean: 5.4 g
  Fetuses Sex F, Mean: 7.4
  Fetuses Sex F, Total: 184
  Fetuses Sex M, Mean: 7.1
  Fetuses Sex M, Total: 177
  Implant. sites, Mean: 15.3
  Implant. sites, Total: 383
  Post-implant. loss, Mean: 0.9
  Post-implant. loss, Total: 22
  Pre-implant. loss, Mean: 1.5
  Pre-implant. loss, Total: 38
  Resorptions Early, Mean: 0.5
  Resorptions Early, Total: 12
  Resorptions Late, Mean: 0.4
  Resorptions Late, Total: 10
  Viable fetuses, Mean: 14.4
  Viable fetuses, Total: 361
[8]; 500 mg/kg/day
  Malformations, fetuses (litters): 1(1)
[8]; 1000 mg/kg/d
  Corpora Lutea, Mean: 16.5
  Corpora Lutea, Total: 413
  Dead fetuses, Mean: 0
  Dead fetuses, Total: 0
  Fetal Wt., Mean: 5.6 g
  Fetuses Sex F, Mean: 7.8
  Fetuses Sex F, Total: 194
  Fetuses Sex M, Mean: 7.2
  Fetuses Sex M, Total: 181
  Implant. sites, Mean: 15.7
  Implant. sites, Total: 393
  Post-implant. loss, Mean: 0.7
  Post-implant. loss, Total: 18
  Pre-implant. loss, Mean: 0.80
  Pre-implant. loss, Total: 20
  Resorptions Early, Mean: 0.7
  Resorptions Early, Total: 18
  Resorptions Late, Mean: 0
  Resorptions Late, Total: 0
  Viable fetuses, Mean: 15.0
  Viable fetuses, Total: 375
[8]; 1000 mg/kg/day
  Malformations, fetuses (litters): 3(3)
[9]
  NOAEL (90-day) relative to estimated dietary exposure: 2500 times
